Several values for one entry are separate records, joined by “and”; a condition that tells them apart may be missing. Identical values can stand only once. Like-named read-outs stand apart in the source and are kept apart here.
What was measured:
[1] = 6-week GLP Safety and Toxicity study of UoS12258, cynomolgus monkey; assay type: in vivo; settings: cynomolgus monkey, in vivo, po
cynomolgus monkeys = test: as above; assay type: in vivo; settings: 6-week GLP
rats [2] = test: 6-week GLP Safety and Toxicity study of UoS12258, rat; assay type: in vivo
[3] = test system: native neuronal AMPARs in rat cultured hippocampal neurons; settings: rat primary hippocampal neurons; ref Ward et al., 2017; cited from earlier work
rats [4] = settings: p.o.; ref Ward et al., 2017; cited from earlier work
Male Wistar rats [5] = settings: p.o.; ref Ward et al., 2017; cited from earlier work
male Lister Hooded rats [6] = settings: ref Ward et al., 2017, cited from earlier work
[7] = target: Homomeric human GluA1 flip isoform (hGluA1i) (Homo sapiens, UniProt P42261); test: Intracellular Ca2+ influx assay; assay type: cell-based; settings: relative to positive control LY404187
Sequence of Homomeric human GluA1 flip isoform (hGluA1i) (P42261 19-906 isoform P42261-2 limits assumed): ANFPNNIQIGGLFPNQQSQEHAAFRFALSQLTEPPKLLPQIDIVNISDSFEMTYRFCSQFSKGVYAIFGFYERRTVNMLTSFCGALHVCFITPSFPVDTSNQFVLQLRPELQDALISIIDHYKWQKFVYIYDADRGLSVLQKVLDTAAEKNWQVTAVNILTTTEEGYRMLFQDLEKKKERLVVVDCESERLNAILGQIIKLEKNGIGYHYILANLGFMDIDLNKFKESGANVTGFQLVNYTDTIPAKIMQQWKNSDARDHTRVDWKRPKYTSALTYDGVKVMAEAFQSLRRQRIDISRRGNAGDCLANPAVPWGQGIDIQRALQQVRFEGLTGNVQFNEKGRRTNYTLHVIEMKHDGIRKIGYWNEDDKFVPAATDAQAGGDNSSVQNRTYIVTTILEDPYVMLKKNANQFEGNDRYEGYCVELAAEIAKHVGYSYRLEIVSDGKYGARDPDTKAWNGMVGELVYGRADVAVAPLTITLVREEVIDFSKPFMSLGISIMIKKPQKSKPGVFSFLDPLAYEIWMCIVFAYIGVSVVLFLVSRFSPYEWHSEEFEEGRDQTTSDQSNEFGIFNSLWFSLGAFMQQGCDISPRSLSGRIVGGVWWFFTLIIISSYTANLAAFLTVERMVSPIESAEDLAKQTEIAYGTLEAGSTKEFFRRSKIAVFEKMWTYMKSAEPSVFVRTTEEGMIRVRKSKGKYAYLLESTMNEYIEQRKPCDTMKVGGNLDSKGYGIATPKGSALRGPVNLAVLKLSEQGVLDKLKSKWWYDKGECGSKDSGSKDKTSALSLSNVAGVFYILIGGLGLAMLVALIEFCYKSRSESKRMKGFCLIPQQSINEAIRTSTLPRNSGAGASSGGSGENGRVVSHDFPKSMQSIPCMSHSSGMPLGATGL
Method in brief: (§1)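 AMPA receptor flip isoforms expressed in HEK-293 cells: hGluA1i, hGluA3i, hGluA4i and rat GluA2i by lipofectamine transient transfection, and hGluA2i stably. All were Q-unedited in TM2. Cells were seeded on poly-D-lysine 2 days before assay and loaded with Fluo-4AM (2 μM final) for 60 min in the dark in HEPES buffer, pH 7.3. Test compound (1:3 serial dilution) was added with glutamate (100 μM final), and FLIPR fluorescence was read. Maximum response was scaled to LY404187 run on each plate.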

hGluA2i AMPAR = hGluA2i AMPAR (Homo sapiens, UniProt P42262); test: Intracellular Ca2+ influx assay; assay type: cell-based
Sequence of hGluA2i AMPAR (P42262 25-883 isoform P42262-2 limits assumed): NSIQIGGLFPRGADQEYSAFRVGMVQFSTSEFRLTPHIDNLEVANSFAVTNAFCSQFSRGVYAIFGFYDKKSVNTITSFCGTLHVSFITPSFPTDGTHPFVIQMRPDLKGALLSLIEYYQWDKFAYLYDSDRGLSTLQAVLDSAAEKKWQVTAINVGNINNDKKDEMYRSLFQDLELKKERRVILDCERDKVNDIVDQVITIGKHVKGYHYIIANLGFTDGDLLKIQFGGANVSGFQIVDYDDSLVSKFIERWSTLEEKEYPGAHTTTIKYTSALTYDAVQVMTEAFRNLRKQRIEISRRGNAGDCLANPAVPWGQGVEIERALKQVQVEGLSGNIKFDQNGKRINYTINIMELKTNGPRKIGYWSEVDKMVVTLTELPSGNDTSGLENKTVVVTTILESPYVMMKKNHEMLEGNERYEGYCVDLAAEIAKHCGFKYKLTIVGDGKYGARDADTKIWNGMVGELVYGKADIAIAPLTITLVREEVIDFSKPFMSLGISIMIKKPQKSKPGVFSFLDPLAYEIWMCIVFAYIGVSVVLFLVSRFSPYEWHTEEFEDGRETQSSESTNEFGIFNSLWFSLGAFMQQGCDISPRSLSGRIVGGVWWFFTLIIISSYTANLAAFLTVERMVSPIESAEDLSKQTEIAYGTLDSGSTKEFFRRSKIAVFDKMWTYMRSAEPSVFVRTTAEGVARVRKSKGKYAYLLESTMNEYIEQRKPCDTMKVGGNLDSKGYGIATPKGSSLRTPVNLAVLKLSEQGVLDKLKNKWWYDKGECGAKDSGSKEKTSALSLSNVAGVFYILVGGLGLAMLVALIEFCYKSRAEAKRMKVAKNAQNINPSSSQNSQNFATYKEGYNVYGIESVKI
Method in brief: as §1

hGluA3i AMPAR = hGluA3i AMPAR (Homo sapiens, UniProt P42263); test: Intracellular Ca2+ influx assay; assay type: cell-based
Sequence of hGluA3i AMPAR (P42263 29-894 isoform P42263-2 limits assumed): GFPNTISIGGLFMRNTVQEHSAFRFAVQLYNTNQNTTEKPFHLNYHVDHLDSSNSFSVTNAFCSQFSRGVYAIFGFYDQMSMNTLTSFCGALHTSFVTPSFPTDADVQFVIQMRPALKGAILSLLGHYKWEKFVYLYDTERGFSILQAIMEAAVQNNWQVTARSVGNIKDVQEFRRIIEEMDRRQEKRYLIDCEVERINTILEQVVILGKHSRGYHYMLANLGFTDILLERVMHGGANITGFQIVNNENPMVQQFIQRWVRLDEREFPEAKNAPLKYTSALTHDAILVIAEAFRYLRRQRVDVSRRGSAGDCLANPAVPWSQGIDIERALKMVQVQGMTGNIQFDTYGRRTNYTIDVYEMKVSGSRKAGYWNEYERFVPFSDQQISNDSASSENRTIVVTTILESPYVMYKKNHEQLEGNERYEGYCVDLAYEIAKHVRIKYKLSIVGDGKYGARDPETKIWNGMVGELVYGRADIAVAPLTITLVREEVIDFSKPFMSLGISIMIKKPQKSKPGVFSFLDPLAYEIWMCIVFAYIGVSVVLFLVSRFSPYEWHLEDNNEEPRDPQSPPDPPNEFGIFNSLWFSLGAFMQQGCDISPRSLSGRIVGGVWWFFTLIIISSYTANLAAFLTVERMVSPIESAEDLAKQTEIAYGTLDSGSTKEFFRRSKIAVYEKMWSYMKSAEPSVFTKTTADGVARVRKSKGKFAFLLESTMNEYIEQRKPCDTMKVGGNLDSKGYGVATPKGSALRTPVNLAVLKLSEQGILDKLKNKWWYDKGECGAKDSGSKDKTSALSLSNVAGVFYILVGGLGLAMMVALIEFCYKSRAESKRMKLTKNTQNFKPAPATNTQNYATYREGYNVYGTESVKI
Method in brief: as §1

hGluA4i AMPAR = hGluA4i AMPAR (Homo sapiens, UniProt P48058); test: Intracellular Ca2+ influx assay; assay type: cell-based
Sequence of hGluA4i AMPAR (P48058 21-902): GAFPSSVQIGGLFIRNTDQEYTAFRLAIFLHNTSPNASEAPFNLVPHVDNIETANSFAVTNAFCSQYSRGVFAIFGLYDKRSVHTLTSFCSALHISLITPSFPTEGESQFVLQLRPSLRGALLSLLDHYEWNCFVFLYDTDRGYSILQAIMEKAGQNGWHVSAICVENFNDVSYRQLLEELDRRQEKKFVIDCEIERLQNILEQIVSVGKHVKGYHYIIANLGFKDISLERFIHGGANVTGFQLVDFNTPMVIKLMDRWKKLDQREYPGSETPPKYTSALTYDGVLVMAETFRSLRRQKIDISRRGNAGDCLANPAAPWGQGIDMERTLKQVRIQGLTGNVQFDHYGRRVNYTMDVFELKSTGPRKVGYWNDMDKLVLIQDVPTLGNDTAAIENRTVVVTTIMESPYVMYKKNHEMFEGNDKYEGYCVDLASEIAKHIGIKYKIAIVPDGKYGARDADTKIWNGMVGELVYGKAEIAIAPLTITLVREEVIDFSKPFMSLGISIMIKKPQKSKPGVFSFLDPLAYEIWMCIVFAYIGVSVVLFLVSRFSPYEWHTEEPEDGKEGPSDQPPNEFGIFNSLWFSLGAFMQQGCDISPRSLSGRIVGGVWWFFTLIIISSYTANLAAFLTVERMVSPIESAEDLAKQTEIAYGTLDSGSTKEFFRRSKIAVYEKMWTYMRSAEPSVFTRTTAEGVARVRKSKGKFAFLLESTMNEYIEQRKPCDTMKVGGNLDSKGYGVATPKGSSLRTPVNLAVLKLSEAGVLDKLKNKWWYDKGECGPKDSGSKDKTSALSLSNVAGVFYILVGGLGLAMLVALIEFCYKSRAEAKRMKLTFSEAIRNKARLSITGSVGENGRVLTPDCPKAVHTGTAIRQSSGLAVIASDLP
Method in brief: as §1

rat GluA2i AMPAR = rat GluA2i AMPAR (Rattus norvegicus, UniProt P19491); test: Intracellular Ca2+ influx assay; assay type: cell-based
Sequence of rat GluA2i AMPAR (P19491 22-883 isoform P19491-2 limits assumed): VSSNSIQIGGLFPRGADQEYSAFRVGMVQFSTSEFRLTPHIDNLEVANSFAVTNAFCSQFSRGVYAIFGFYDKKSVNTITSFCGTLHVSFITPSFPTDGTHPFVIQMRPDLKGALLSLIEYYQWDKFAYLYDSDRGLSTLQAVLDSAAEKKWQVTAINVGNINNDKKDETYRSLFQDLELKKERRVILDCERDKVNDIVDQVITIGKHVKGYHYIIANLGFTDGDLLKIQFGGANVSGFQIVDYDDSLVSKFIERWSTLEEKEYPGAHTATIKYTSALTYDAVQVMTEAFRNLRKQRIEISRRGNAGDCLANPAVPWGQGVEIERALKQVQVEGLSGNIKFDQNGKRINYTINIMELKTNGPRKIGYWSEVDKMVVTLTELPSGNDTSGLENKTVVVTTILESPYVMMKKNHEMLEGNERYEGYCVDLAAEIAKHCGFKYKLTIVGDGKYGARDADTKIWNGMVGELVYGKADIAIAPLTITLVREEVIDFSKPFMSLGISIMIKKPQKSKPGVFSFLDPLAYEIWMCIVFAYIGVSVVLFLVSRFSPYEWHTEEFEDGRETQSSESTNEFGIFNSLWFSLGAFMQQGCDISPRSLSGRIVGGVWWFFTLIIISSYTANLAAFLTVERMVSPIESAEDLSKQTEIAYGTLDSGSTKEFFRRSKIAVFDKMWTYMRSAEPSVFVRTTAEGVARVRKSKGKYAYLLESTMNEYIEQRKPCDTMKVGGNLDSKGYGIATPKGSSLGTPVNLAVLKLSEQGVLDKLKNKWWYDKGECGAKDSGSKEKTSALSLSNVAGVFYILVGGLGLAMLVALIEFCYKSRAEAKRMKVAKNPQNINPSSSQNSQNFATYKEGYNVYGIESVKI
Method in brief: as §1

[8] = test system: Heteromeric hGluN1A/GluN2B NMDARs; test: Ca2+ flux assay or whole-cell patch clamp, NMDAR; assay type: cell-based, human; settings: Ca2+ flux assay or whole-cell patch clamp (data not shown)
Method in brief: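 HEK-293 cells were transduced with hGluN1A and hGluN2B BacMam vectors in the presence of 500 μM ketamine, then plated on poly-D-lysine, still with 500 μM ketamine, for 24 h. In the Ca2+ flux format, cells were loaded with Fluo-4AM (2 μM final) for 60 min, washed, then given test compound (1:3 serial dilution) plus glutamate (100 μM final), with FLIPR fluorescence read-out.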

[9] = test system: Homomeric hGluK1 kainate receptors; test: Ca2+ flux assay or whole-cell patch clamp, GluK1; assay type: cell-based, human; settings: Ca2+ flux assay or whole-cell patch clamp (data not shown)
Method in brief: (§2)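 Kainate receptors in HEK cells: hGluK1 (Q-unedited) by lipofectamine transient transfection, hGluK2 stably expressed. Cells were seeded 24 h before assay. In the Ca2+ flux format, cells were loaded with Fluo-4AM (2 μM final) for 60 min in the dark, washed, then given test compound (1:3 serial dilution) plus glutamate (100 μM final), with FLIPR fluorescence read-out.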

Human GluK2 receptors = test: Ca2+ flux assay or whole-cell patch clamp, GluK2; assay type: cell-based; settings: Ca2+ flux assay or whole-cell patch clamp (data not shown)
Method in brief: as §2

hGluA2 AMPARs = hGluA2 AMPARs (Homo sapiens, UniProt P42262); test: Recombinant receptor whole-cell electrophysiology; assay type: cell-based; settings: 1 mM glutamate
Sequence of hGluA2 AMPARs (P42262 25-883 isoform P42262-2 limits assumed): as the sequence (P42262 25-883 isoform P42262-2 limits assumed) above
Method in brief: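 HEK cells stably expressing hGluA2 were plated on poly-D-lysine coverslips and used 1-2 days later. Perforated-patch whole-cell recording at -60 mV used 2-5 MΩ pipettes, NaCl/HEPES external solution (pH 7.35) and CsCl/EGTA internal solution (pH 7.3). Glutamate (1 mM) was applied by fast perfusion for 2 s every 30 s, with or without test compound. Responses were related to the current from 1 mM glutamate alone.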

[10] = test system: native neuronal AMPARs in rat cultured hippocampal neurons; test: Native receptor electrophysiology in cultured hippocampal neurons; assay type: cell-based
Method in brief: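 Hippocampi from embryonic rats were trypsinised (0.05%, 30 min, 37 °C), dissociated and grown in Neurobasal/B27 for 5-13 days. Whole-cell voltage clamp was held at -70 mV, with AMPA (30 μM) applied for 2 s every 30 s by fast perfusion, with test compound at 1 nM-10 μM. Charge transfer, desensitisation and deactivation were compared with AMPA alone by paired t-test.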

[11] = In vivo electrophysiology, dentate gyrus population spike; set-up: species or system rat; settings: male, Lister hooded, rat, brain, iv
anaesthetised rats = test: as above; set-up: species or system rat; settings: 10 mg/kg i.v.; vehicle 70%
Male Wistar rats [12] = test: Passive avoidance, scopolamine-induced deficit; assay type: in vivo, rat
[13] = 7-day dose-range finding study, rat; assay type: in vivo; settings: rat, plasma, po, 1600 mg/kg
rat [14] = test: 7-day dose-range finding study, rat; assay type: in vivo; settings: doses of up to 1,600 mg/kg, 7-day
dog [15] = test: 7-day dose-range finding study, dog; assay type: in vivo; settings: doses of up to 1,000 mg/kg
[16] = 4-week GLP safety assessment study, rat; assay type: in vivo; settings: rat, plasma, po, 800 mg/kg
rat [17] = test: 4-week GLP safety assessment study, rat; assay type: in vivo
dog [18] = test: 4-week GLP safety assessment study, dog; assay type: in vivo
Solubility = assay type: physicochemical
pregnane X receptor = test: Pregnane X receptor activation; settings: linked to a potential for drug-drug interactions
Novel object recognition = settings: rat, in vivo, 0.1 mg/kg, 0.1 mg/kg p.o. sub-chronic
rats [19] = test: Novel object recognition; settings: p.o.
[20] = Maximal electroshock threshold; settings: male, Lister Hooded, rat, brain, oral, 30 mg/kg
male Lister Hooded rats [21] = test: Maximal electroshock threshold
[22] = relative to positive control LY404187

Compound: CC(C)S(=O)(=O)N[C@H]1Cc2ccc(-c3ccc(F)nc3)cc2C1 [UoS12258, N-[(2S)-5-(6-fluoro-3-pyridinyl)-2,3-dihydro-1H-inden-2-yl]-2-propanesulfonamide]
- NOAEL at 6 weeks [1]: 2.5 mg/kg
- dose at which convulsions were observed (cynomolgus monkeys): 4 mg/kg
- dose at which convulsions were observed (rats [2]): 10 mg/kg
- maximal potentiation in the charge transfer [3]: 310%
- MED, NOR following sub-chronic dosing (rats [4]): 0.01 mg/kg
- MED, acute-dosing NOR (rats [4]): 0.3 mg/kg
- MED, reversal of scopolamine-induced deficit (Male Wistar rats [5]): 3 mg/kg
- brain exposure (male Lister Hooded rats [6]; 100 mg/kg p.o.): around 5.0 μg/g
- proconvulsant effect in MEST (male Lister Hooded rats [6]; 100 mg/kg p.o.): comparable to that of the positive control picrotoxin
- proconvulsant dose in MEST (male Lister Hooded rats [6]; p.o.): 10 mg/kg

Compound: O=C(c1ccc(-n2nc(C(F)(F)F)c3c2CCCC3)cc1)N1CCCC1 [MDI-222, 1-[4-(1-pyrrolidinylcarbonyl)phenyl]-3-(trifluoromethyl)-4,5,6,7-tetrahydro-1H-indazole]
- Max. % response [7]: 30 ± 2 (4) %
- EC50 (hGluA2i AMPAR): 5 µM
- Max. % response (hGluA2i AMPAR; [22]): 123 ± 7% and 123 ± 7 (9) %
- EC50 (hGluA3i AMPAR): 31.6 µM
- Max. % response (hGluA3i AMPAR; [22]): 53 ± 3 (3) %
- EC50 (hGluA4i AMPAR): 7.94 µM
- Max. % response (hGluA4i AMPAR; [22]): 76 ± 1 (4) %
- EC50 (rat GluA2i AMPAR): 3.98 µM
- Max. % response (rat GluA2i AMPAR; [22]): 76 ± 8 (4) %
- effect on glutamate-induced currents [8]: no effects
- effect on glutamate-induced currents [9]: no effects
- effect on glutamate-induced currents (Human GluK2 receptors): no effects
- potentiation of glutamate-evoked charge transfer (area under the curve) (hGluA2 AMPARs; 100 nM): 121 ± 7%
- potentiation of glutamate-evoked charge transfer (area under the curve) (hGluA2 AMPARs; 10 μM): 702 ± 40%
- Charge transfer, normalised to AMPA alone ([10]; 1 nM): 1.14 ± 0.05
- Deactivation, normalised to AMPA alone ([10]; 1 nM): 1.06 ± 0.04
- Desensitisation, normalised to AMPA alone ([10]; 1 nM): 0.77 ± 0.10
- Charge transfer, normalised to AMPA alone ([10]; 10 nM): 1.37 ± 0.09
- Deactivation, normalised to AMPA alone ([10]; 10 nM): 1.19 ± 0.15
- Desensitisation, normalised to AMPA alone ([10]; 10 nM): 0.81 ± 0.05
- Charge transfer, normalised to AMPA alone ([10]; 100 nM): 1.33 ± 0.12
- Deactivation, normalised to AMPA alone ([10]; 100 nM): 1.29 ± 0.17
- Desensitisation, normalised to AMPA alone ([10]; 100 nM): 0.76 ± 0.03
- Charge transfer, normalised to AMPA alone ([10]; 1 μM): 1.28 ± 0.14
- Deactivation, normalised to AMPA alone ([10]; 1 μM): 1.33 ± 0.17
- Desensitisation, normalised to AMPA alone ([10]; 1 μM): 0.72 ± 0.04
- Charge transfer, normalised to AMPA alone ([10]; 10 μM): 1.62 ± 0.15
- Deactivation, normalised to AMPA alone ([10]; 10 μM): 2.79 ± 0.43
- Desensitisation, normalised to AMPA alone ([10]; 10 μM): 0.25 ± 0.08
- increase in charge transfer (maximal potentiation) ([10]; 10 μM): 62%
- minimum effective concentration, charge transfer ([10]; AMPA 30 μM): 1 nM
- minimum effective concentration, desensitisation ([10]; AMPA 30 μM): 10 nM
- inward current when applied in the absence of AMPA ([10]; no agonist): did not invoke an inward current
- concentration at 20 min [11]: 11600 ng/g
- dentate gyrus population spike amplitude (anaesthetised rats): 139 % of baseline
- MED, reversal of scopolamine-induced deficit (Male Wistar rats [12]; p.o.): 10 mg/kg
- Cmax [13]: ~15000 ng/mL
- convulsions / tolerability (rat [14]): did not produce convulsions
- convulsions / tolerability (dog [15]): did not produce convulsions
- Cmax [16]: 13 to 17000 ng/mL
- systemic exposure on Day 28 relative to Day 1, fold lower (rat [17]; 4-week study): up to 6 fold
- convulsions (rat [17]; highest dose 800 mg/kg, 4-week GLP): no convulsions observed
- systemic exposure on Day 28 relative to Day 1, fold lower (dog [18]; 4-week study): ≤ 9 fold
- convulsions (dog [18]; highest dose 1,000 mg/kg, 4-week GLP): no convulsions observed
- solubility (Solubility): poor solubility
- pregnane X receptor (pregnane X receptor): activation
- concentration at 30 min (Novel object recognition; mean blood level): 7 ng/mL
- concentration at 30 min (Novel object recognition; mean brain level): 9 ng/g
- minimal effective dose (D2 index), acute (rats [19]; acute single-dose): 0.3 mg/kg
- minimal effective dose, sub-chronic (rats [19]; sub-chronic (7-day) dosing): 0.1 mg/kg
- concentration at 0.5 h [20]: ~4700 ng/g
- brain drug concentration (male Lister Hooded rats [21]; 30 mg/kg p.o.): approximately 4.7 μg/g
- CC50 lower than vehicle-treated rats (male Lister Hooded rats [21]; 3, 10 and 30 mg/kg p.o.): 10-15%
- effect on seizure threshold (male Lister Hooded rats [21]; up to 30 mg/kg p.o.): did not significantly affect the seizure threshold

Compound: CN1[C@@H]2C[C@@H](OC(=O)[C@H](CO)c3ccccc3)C[C@H]1[C@@H]1O[C@@H]12 [scopolamine, reference compound]
- step-through latency (Male Wistar rats [12]; scopolamine 1 mg/kg i.p., vehicle 457 ± 83 s): 157 ± 46 s

From PMC7610887 (Journal of psychopharmacology (Oxford, England), 2019)
